The list is not random: actives were taken first. Their share in the collection is about 3.6%.
Wnt bcat act = Wnt/beta-catenin pathway activators, primary screen, cell-based, plate reader, single point; Wnt/beta-catenin reporter cell assay, activator; hit rate 1.2% among 300,000; activation, % at 9.35 µM; AID 743398, 2014; in the data active = activation above about 30%, passing the limit was not always enough; inconclusive = no clear call, values can overlap the other calls
SR-BI uptake up = activators of SR-BI mediated DiI-HDL uptake, primary screen, ldlA[mSR-BI] CHO cells, DiI fluorescence; activation, % at 12.5 µM; 3 h; 100 = double the neutral-control signal; hit rate 0.096% among 320,000;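 active = mean replicate activation of at least 60% and every replicate at or above 60%; inconclusive = mean or all-replicate condition met, but not both; inactive = mean below 60% and not all replicates reaching 60%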
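system = CHO ldlA[mSR-BI] cells, LDL receptor-null, SR-BI overexpressing | medium = Ham's F12 with 0.5% BSA, HEPES 25 mM, pH 7.4 | probe or stimulus = DiI-HDL 10 µg/mL | compound dosing = single-point compound dose | incubation = compound exposure 3 h, 37 °C | technique = DiI fluorescence, bottom read | read-out = cell-associated DiI fluorescence as measure of HDL uptake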
SR-BI HDL uptake = inhibitors of SR-BI mediated HDL lipid uptake, primary screen, ldlA[mSR-BI] cells, fluorescence, single point. Scavenger receptor class B member 1 (Mus musculus), Q61009. ldlA[mSR-BI] CHO cells, DiI-HDL uptake fluorescence, 3 h. inhibition, % at 12.5 µM. hit rate 0.96% among 320,000;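 active = mean replicate inhibition of at least 70% and a set share of replicates each scoring 70 or more; inconclusive = meets just one of the two criteria; inactive = fails both criteria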
Target sequence (Q61009 whole entry, looked up): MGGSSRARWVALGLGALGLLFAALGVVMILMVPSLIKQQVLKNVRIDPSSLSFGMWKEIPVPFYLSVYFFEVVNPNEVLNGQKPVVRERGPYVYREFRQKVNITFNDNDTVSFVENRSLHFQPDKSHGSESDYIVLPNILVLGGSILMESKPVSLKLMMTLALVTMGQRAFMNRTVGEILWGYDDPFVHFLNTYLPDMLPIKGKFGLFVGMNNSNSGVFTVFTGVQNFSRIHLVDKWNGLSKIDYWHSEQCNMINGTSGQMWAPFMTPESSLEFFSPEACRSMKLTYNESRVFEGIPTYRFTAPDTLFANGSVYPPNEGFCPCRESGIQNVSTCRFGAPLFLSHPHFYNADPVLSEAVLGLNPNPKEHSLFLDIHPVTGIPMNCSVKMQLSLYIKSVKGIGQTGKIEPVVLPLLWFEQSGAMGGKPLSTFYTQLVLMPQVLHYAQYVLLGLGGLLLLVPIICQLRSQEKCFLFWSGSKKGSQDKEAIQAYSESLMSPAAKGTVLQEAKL
HSF1 activator = HSF-1 activators, primary screen, NIH3T3-HGL cells, MG132 stress, luminescence, single point; activation, % at 9 µM; hit rate 1.7% among 300,000; NIH3T3-HGL HSF-1 luciferase reporter, 8 h; 100% = twice DMSO control signal;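 active = mean replicate activation of at least 50% with a set share of replicates each reaching 50%; inconclusive = only one of those two conditions met; inactive = mean below 50% and too few replicates reaching it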
MITF act = activators of MITF-driven TRPM1 promoter reporter, primary screen, cell-based, SK-MEL-5, luciferase, single point. SK-MEL-5 TRPM1-promoter luciferase, 24 h; % of positive control, neutral wells = 0. activation, % at 12.5 µM. hit rate 0.75% among 300,000;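 active = mean activation of at least 80% with every replicate also reaching 80%; inconclusive = mean reaches 80% but some replicate falls short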
A number is an active result; i = inactive; ? = inconclusive; nt = no result given.

SMILES	Wnt bcat act	SR-BI uptake up	SR-BI HDL uptake	HSF1 activator	MITF act
O=c1[nH]c(C2CCN(S(=O)(=O)c3cccc(Cl)c3)CC2)nc2c1nnn2Cc1ccccc1	i	nt	nt	i	i
O=C1/C(=C/c2c[nH]c3ccccc23)CCC/C1=C\c1c[nH]c2ccccc12	nt	i	89	i	i
COc1ccc(N2CN=C3SCC(=O)N3C2)cc1	i	i	i	i	i
CC1CN(C(=O)c2ccc(COc3ccc(C(C)C)cc3)o2)CC(C)O1 (configuration not stated)	i	i	i	60	nt
Cc1cc(C)n(-c2ccc(C(=O)Nc3nc4ccccc4s3)cc2)n1	?	i	70	i	i
O=C(c1ccc(Cl)s1)N1CCc2ccccc21	nt	i	i	i	i
Cc1nn(-c2ccccc2)c(C)c1C(=O)OCC(=O)Nc1ccccc1	i	i	i	nt	86
O=C(CN1CCN(S(=O)(=O)c2ccccc2)CC1)Nc1ccc(Cl)c([N+](=O)[O-])c1	i	i	i	i	i
CCOc1cccc(-c2nc3cc(C)ccc3o2)c1	nt	i	i	i	i
CCOC(=O)c1c(C)oc2c1c1c(c3ccccc32)OCN(CCCC(=O)O)C1	48	i	i	57	i
COc1ccc(-c2csc(NC(=S)NC(=O)/C=C/c3ccco3)n2)cc1Br	i	i	i	i	nt
COc1cc2c(cc1NC(=O)c1cc(-c3cccnc3)nc3ccc(C)cc13)oc1ccccc12	i	i	78.3	i	i
O=C(Cc1ccccc1)Nc1ccccc1C(=O)Nc1ccccc1	i	i	i	i	i
Cc1cc(C)c(CN2CCN(C(=O)Cn3cc(C)c(=O)[nH]c3=O)CC2)c(C)c1	i	nt	nt	nt	nt
CCCCOn1c(C)c(C(C)=O)c2c3no[n+]([O-])c3ccc21	i	i	78	i	i
COc1ccc(NC(=O)CCCNC(=O)c2ccc(Cl)cc2)cc1S(=O)(=O)N1CCCCC1	i	i	i	nt	nt
Cc1cc(Br)cn2c(Cc3ccccc3)c(-c3ccc(F)cc3)nc12	i	nt	nt	nt	nt
CC(=O)Nc1ccc(NC(=O)c2cc(-n3cnnc3)ccc2Cl)cc1	i	i	i	i	i
O=C(Cc1ccccc1)NCCn1ccc2ccccc21	i	i	i	i	i
O=C(N=Nc1c(O)n(Cc2ccccc2)c2ccccc12)c1cc2ccccc2cc1O	i	i	i	i	89.0
Cc1cc(NC(=O)c2cc(-c3ccc(C)c(C)c3)nc3ccccc23)no1	nt	i	i	i	i
O=c1[nH][nH]c2c1[C@H](c1ccc(Cl)cc1)O[C@H](C1CC1)C2	i	nt	nt	nt	nt
CCc1ccc(CNC(=O)C2CCN(S(=O)(=O)N3CCCCC3)CC2)cc1	i	nt	nt	nt	nt
CCc1nc2ccc(C(=O)NCCc3ccccn3)cn2c1N(CC)Cc1cccc(Br)c1	i	nt	nt	nt	nt
O=C(C#Cc1ccccc1)c1cccc([N+](=O)[O-])c1	i	i	i	101	i
SMILES	Wnt bcat act	SR-BI uptake up	SR-BI HDL uptake	HSF1 activator	MITF act
Cc1ccc(Sc2cnn(-c3ccccc3)c(=O)c2Cl)cc1	i	i	i	i	i
Brc1ccc2nc(-c3c[nH]c4ccccc34)cn2c1	i	i	84	i	i
COc1ccc(-c2csc(NC(=O)CSc3nc(SC)ns3)n2)cc1	i	i	i	71	i
CC(C)[C@H](NC(=O)[C@@H]1Cc2ccccc2CN1)C(=O)Nc1ccc2c(c1)OCCO2	i	i	i	i	i
CCOc1ccc(-c2nnc(-c3ccccc3)n2-c2ccccc2)cc1	59	i	i	i	nt
CN(C)c1ccc(-c2nn3c(-c4cccnc4)nnc3s2)cc1	nt	nt	nt	i	nt
Cc1cccc(-c2nnc(SCc3ccccc3)o2)c1	42.5	nt	i	i	i
O=C(Cc1ccccc1)Nc1ccc2c(c1)OC1(CCCC1)O2	48	i	i	nt	110
COc1ccc(NC(=O)CN(C)C(=O)c2ccc(N3CCCCCC3)c([N+](=O)[O-])c2)cc1	i	i	i	67	i
COc1ccc(NC(=S)Nc2cccc(C(C)=O)c2)cc1OC	i	i	73.4	i	i
CCOC(=O)Cn1cnc2c(sc3nc(C)cc(C)c32)c1=O	37.6	i	i	i	nt
CCOc1ccc(C(=O)n2cc(C(=O)OC)c3ccccc32)cc1OCC	i	i	81.4	i	nt

Compound activity as filed in PubChem BioAssay.
